Laboratory results published in ChEMBL document CHEMBL2086304, “Synthesis and in vitro antimycobacterial and isocitrate lyase inhibition properties of novel 2-methoxy-2'-hydroxybenzanilides, their thioxo analogues and benzoxazoles” (Eur J Med Chem, 2012).
Converted amounts (≈) assume the structure as drawn.

How the values were obtained:
Mycobacterium kansasii [1] = test: Antimycobacterial activity against isoniazid resistance Mycobacterium kansasii 225/80 after 21 days by micromethod; assay type: functional; details: 225/80, 504 h
Mycobacterium avium [2] = test: Antimycobacterial activity against isoniazid resistance Mycobacterium avium 330/88 after 14 days by micromethod; assay type: functional; details: 330/88, 336 h
Method in brief: (§1)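 Inocula: M. tuberculosis My 331/88 at 10^-3 dilution, M. avium My 330/88 at 10^-5, M. kansasii My 235/80 and clinical isolate 6509/96 at 10^-4. Compounds added in DMSO at 1000 down to 0.5 (twofold series). Read at 14 and 21 days, plus 7 days for M. kansasii. MIC taken as lowest concentration inhibiting growth.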

Mycobacterium kansasii [3] = test: Antimycobacterial activity against isoniazid resistance Mycobacterium kansasii 225/80 after 14 days by micromethod; assay type: functional; details: 225/80, 336 h
[4] = biological target: T1, Isocitrate lyase (Mycobacterium tuberculosis) (UniProt P9WKK7); test: Inhibition of Mycobacterium tuberculosis H37Rv isocitrate lyase expressed in Escherichia coli HB101 at 10 umol/L
T1 sequence (whole entry): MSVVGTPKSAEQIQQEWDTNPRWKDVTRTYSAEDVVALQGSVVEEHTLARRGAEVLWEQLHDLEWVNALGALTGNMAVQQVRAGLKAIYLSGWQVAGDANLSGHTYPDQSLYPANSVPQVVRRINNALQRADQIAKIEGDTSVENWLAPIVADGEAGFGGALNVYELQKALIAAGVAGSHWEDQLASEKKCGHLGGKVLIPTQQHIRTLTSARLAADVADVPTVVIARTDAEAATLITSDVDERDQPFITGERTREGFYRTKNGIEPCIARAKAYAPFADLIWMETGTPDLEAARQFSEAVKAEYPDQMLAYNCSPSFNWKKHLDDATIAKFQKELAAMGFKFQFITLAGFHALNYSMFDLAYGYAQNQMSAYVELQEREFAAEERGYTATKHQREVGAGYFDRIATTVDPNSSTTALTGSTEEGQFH
Method in brief: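 Isocitrate lyase assayed per Dixon–Kornberg in 96-well format. Buffer: 50 mmol/L KH2PO4, 4 mmol/L MgCl2, 4 mmol/L phenylhydrazine, 12 mmol/L cysteine, pH 7.0. Glyoxylate phenylhydrazone read at 324 nm. Compounds added in DMSO, with DMSO-alone inhibition subtracted.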

Mycobacterium kansasii [5] = test: Antimycobacterial activity against isoniazid resistance Mycobacterium kansasii 225/80 after 7 days by micromethod; assay type: functional; details: 225/80, 168 h
[6] = system: Mycobacterium tuberculosis; test: Antimycobacterial activity against Mycobacterium tuberculosis 331/88 after 21 days by micromethod; assay type: functional; details: 331/88, 504 h; method in brief: as §1
Mycobacterium avium [7] = test: Antimycobacterial activity against isoniazid resistance Mycobacterium avium 330/88 after 21 days by micromethod; assay type: functional; details: 330/88, 504 h; method in brief: as §1
Mycobacterium kansasii [8] = test: Antimycobacterial activity against Mycobacterium kansasii 6509/96 clinical isolate after 7 days by micromethod; assay type: functional; details: 6509/96, 168 h; method in brief: as §1
[9] = system: Mycobacterium tuberculosis; test: Antimycobacterial activity against Mycobacterium tuberculosis 331/88 after 14 days by micromethod; assay type: functional; details: 331/88, 336 h; method in brief: as §1
Mycobacterium kansasii [10] = test: Antimycobacterial activity against Mycobacterium kansasii 6509/96 clinical isolate after 21 days by micromethod; assay type: functional; details: 6509/96, 504 h; method in brief: as §1
Mycobacterium kansasii [11] = test: Antimycobacterial activity against Mycobacterium kansasii 6509/96 clinical isolate after 14 days by micromethod; assay type: functional; details: 6509/96, 336 h; method in brief: as §1

Row | Structure (SMILES) | MIC (Mycobacterium kansasii [1]) [µM] | MIC (Mycobacterium avium [2]) [µM] | MIC (Mycobacterium kansasii [3]) [µM] | inhibition [4] [%] | MIC (Mycobacterium kansasii [5]) [µM] | MIC [6] [µM] | MIC (Mycobacterium avium [7]) [µM] | MIC (Mycobacterium kansasii [8]) [µM] | MIC [9] [µM] | MIC (Mycobacterium kansasii [10]) [µM] | MIC (Mycobacterium kansasii [11]) [µM]
1 | COc1ccc(Cl)cc1-c1nc2cc(Cl)c(Cl)cc2o1 | 125 (≈ 41.1 µg/mL) | 125 (≈ 41.1 µg/mL) | 125 (≈ 41.1 µg/mL) | 4 | 125 (≈ 41.1 µg/mL) | 125 (≈ 41.1 µg/mL) | 125 (≈ 41.1 µg/mL) | 125 (≈ 41.1 µg/mL) | 125 (≈ 41.1 µg/mL) | 125 (≈ 41.1 µg/mL) | 125 (≈ 41.1 µg/mL)
2 | COc1cc(Cl)ccc1-c1nc2cc(Cl)c(Cl)cc2o1 | 250 (≈ 82.1 µg/mL) | 250 (≈ 82.1 µg/mL) | 250 (≈ 82.1 µg/mL) | 0 | 250 (≈ 82.1 µg/mL) | 250 (≈ 82.1 µg/mL) | 500 (≈ 164 µg/mL) | 250 (≈ 82.1 µg/mL) | 250 (≈ 82.1 µg/mL) | 250 (≈ 82.1 µg/mL) | 250 (≈ 82.1 µg/mL)
3 | COc1ccc(Cl)cc1-c1nc2cc(Cl)ccc2o1 | 250 (≈ 73.5 µg/mL) | 250 (≈ 73.5 µg/mL) | 250 (≈ 73.5 µg/mL) | 0 | 250 (≈ 73.5 µg/mL) | 125 (≈ 36.8 µg/mL) | 250 (≈ 73.5 µg/mL) | 250 (≈ 73.5 µg/mL) | 125 (≈ 36.8 µg/mL) | 250 (≈ 73.5 µg/mL) | 250 (≈ 73.5 µg/mL)
4 | COc1ccc(Cl)cc1C(=O)Nc1cc(Cl)c(Cl)cc1OC(=O)c1cc(Cl)ccc1OC | 8 (≈ 4.12 µg/mL) | 62.5 (≈ 32.2 µg/mL) | 8 (≈ 4.12 µg/mL) | 3 | 4 (≈ 2.06 µg/mL) | 8 (≈ 4.12 µg/mL) | 62.5 (≈ 32.2 µg/mL) | 4 (≈ 2.06 µg/mL) | 8 (≈ 4.12 µg/mL) | 8 (≈ 4.12 µg/mL) | 8 (≈ 4.12 µg/mL)
5 | COc1cc(Cl)ccc1C(=O)Nc1ccc(Cl)cc1OC(=O)c1ccc(Cl)cc1OC | 125 (≈ 60.1 µg/mL) | 62.5 (≈ 30 µg/mL) | 32 (≈ 15.4 µg/mL) | 0 | 16 (≈ 7.69 µg/mL) | 8 (≈ 3.85 µg/mL) | 62.5 (≈ 30 µg/mL) | 8 (≈ 3.85 µg/mL) | 4 (≈ 1.92 µg/mL) | 62.5 (≈ 30 µg/mL) | 16 (≈ 7.69 µg/mL)
6 | COc1ccc(Cl)cc1-c1nc2ccc(C(F)(F)F)cc2o1 | 250 (≈ 81.9 µg/mL) | 250 (≈ 81.9 µg/mL) | 250 (≈ 81.9 µg/mL) | 0 | 250 (≈ 81.9 µg/mL) | 62.5 (≈ 20.5 µg/mL) | 250 (≈ 81.9 µg/mL) | 62.5 (≈ 20.5 µg/mL) | 62.5 (≈ 20.5 µg/mL) | 62.5 (≈ 20.5 µg/mL) | 62.5 (≈ 20.5 µg/mL)
7 | COc1cc(Cl)ccc1-c1nc2ccc(Cl)cc2o1 | 62.5 (≈ 18.4 µg/mL) | 62.5 (≈ 18.4 µg/mL) | 62.5 (≈ 18.4 µg/mL) | 0 | 62.5 (≈ 18.4 µg/mL) | 125 (≈ 36.8 µg/mL) | 62.5 (≈ 18.4 µg/mL) | 62.5 (≈ 18.4 µg/mL) | 125 (≈ 36.8 µg/mL) | 62.5 (≈ 18.4 µg/mL) | 62.5 (≈ 18.4 µg/mL)
8 | O=C(O)CC[N+](=O)[O-] | – | – | – | 25 | – | – | – | – | – | – | –
9 | COc1cc(Cl)ccc1-c1nc2cc(Br)ccc2o1 | 250 (≈ 84.6 µg/mL) | 250 (≈ 84.6 µg/mL) | 250 (≈ 84.6 µg/mL) | 0 | 250 (≈ 84.6 µg/mL) | 250 (≈ 84.6 µg/mL) | 250 (≈ 84.6 µg/mL) | 250 (≈ 84.6 µg/mL) | 250 (≈ 84.6 µg/mL) | 250 (≈ 84.6 µg/mL) | 250 (≈ 84.6 µg/mL)
10 | COc1ccc(Cl)cc1C(=O)Nc1cc(Cl)ccc1O | 16 (≈ 4.99 µg/mL) | 125 (≈ 39 µg/mL) | 16 (≈ 4.99 µg/mL) | 0 | 4 (≈ 1.25 µg/mL) | 32 (≈ 9.99 µg/mL) | 125 (≈ 39 µg/mL) | 8 (≈ 2.5 µg/mL) | 16 (≈ 4.99 µg/mL) | 16 (≈ 4.99 µg/mL) | 16 (≈ 4.99 µg/mL)
11 | COc1ccc(Cl)cc1-c1nc2cc(Br)ccc2o1 | 250 (≈ 84.6 µg/mL) | 250 (≈ 84.6 µg/mL) | 250 (≈ 84.6 µg/mL) | 0 | 250 (≈ 84.6 µg/mL) | 250 (≈ 84.6 µg/mL) | 250 (≈ 84.6 µg/mL) | 250 (≈ 84.6 µg/mL) | 250 (≈ 84.6 µg/mL) | 250 (≈ 84.6 µg/mL) | 250 (≈ 84.6 µg/mL)
12 | NNC(=O)c1ccncc1 [ISONIAZID] | > 250 | > 250 | > 250 | – | > 250 | 0.5 (≈ 0.0686 µg/mL) | > 250 | 4 (≈ 0.549 µg/mL) | 0.5 (≈ 0.0686 µg/mL) | 4 (≈ 0.549 µg/mL) | 4 (≈ 0.549 µg/mL)
13 | COc1cc(Cl)ccc1-c1nc2ccc(C(F)(F)F)cc2o1 | 250 (≈ 81.9 µg/mL) | 125 (≈ 41 µg/mL) | 250 (≈ 81.9 µg/mL) | 0 | – | 250 (≈ 81.9 µg/mL) | 125 (≈ 41 µg/mL) | 250 (≈ 81.9 µg/mL) | 250 (≈ 81.9 µg/mL) | 250 (≈ 81.9 µg/mL) | 250 (≈ 81.9 µg/mL)
14 | COc1cc(Cl)ccc1-c1nc2ccc(Br)cc2o1 | 125 (≈ 42.3 µg/mL) | 125 (≈ 42.3 µg/mL) | 125 (≈ 42.3 µg/mL) | 0 | 125 (≈ 42.3 µg/mL) | 125 (≈ 42.3 µg/mL) | 125 (≈ 42.3 µg/mL) | 125 (≈ 42.3 µg/mL) | 125 (≈ 42.3 µg/mL) | 125 (≈ 42.3 µg/mL) | 125 (≈ 42.3 µg/mL)
15 | COc1ccc(Cl)cc1C(=O)Nc1ccc(C(F)(F)F)cc1OC(=O)c1cc(Cl)ccc1OC | 16 (≈ 8.23 µg/mL) | 62.5 (≈ 32.1 µg/mL) | 8 (≈ 4.11 µg/mL) | 9 | – | 250 (≈ 129 µg/mL) | 62.5 (≈ 32.1 µg/mL) | 8 (≈ 4.11 µg/mL) | 250 (≈ 129 µg/mL) | 8 (≈ 4.11 µg/mL) | 8 (≈ 4.11 µg/mL)
16 | COc1cc(Cl)ccc1C(=O)Nc1ccc(C(F)(F)F)cc1OC(=O)c1ccc(Cl)cc1OC | 250 (≈ 129 µg/mL) | 62.5 (≈ 32.1 µg/mL) | 250 (≈ 129 µg/mL) | 8 | – | 250 (≈ 129 µg/mL) | 62.5 (≈ 32.1 µg/mL) | 250 (≈ 129 µg/mL) | 250 (≈ 129 µg/mL) | 250 (≈ 129 µg/mL) | 250 (≈ 129 µg/mL)
